Series [1] is described as follows: Half life in Sprague-Dawley rat liver at 10 mg/kg, po. Format: ADME, organism-based. More on the design: dose 10 mg/kg, route oral. In outline: (§1)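 Dose-proportionality PK in Sprague–Dawley rats (n = 3) given single oral doses of 3, 10, 30 or 100 mg/kg. Liver and plasma were sampled at 0.5, 1, 2, 4 and 8 h and assayed for drug concentration to derive Cmax, AUC(0–∞) and T1/2.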

Series [2] is described as follows: Half life in Sprague-Dawley rat liver at 100 mg/kg, po. The class given is ADME, organism-based. More on the design: dose 100 mg/kg, route oral. In outline: as §1
The test system of series [3] is HepG2. Put plainly: Inhibition of apoB secretion in human HepG2 cells after 40 hrs by ELISA. The note with it: HepG2, 40 h. Format: functional, cell-based.
For series [4], the system named is Mus musculus. Put plainly: Decrease in total food intake in 3-day high fat diet fed C57BL/6 mouse at 3 mg/kg, po daily for 3 days. Set-up: scale not given: the % may be the effect or the level left. Format: functional. In outline:
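Lean C57BL/6 mice were given high-fat diet for 1 week, then dosed orally once daily in the evening for 3 days. Food intake and body weight were recorded daily. At the end a morning dose was given, and blood was drawn at 30 min, 2 h and 6 h for plasma triglycerides.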

Series [5] concerns Mus musculus. As to the kind of experiment: Decrease in total food intake in 28-day diet-induced obesity C57BL/6 mouse model at 1 mg/kg, po daily for 4 weeks measured on day 21. The class given is functional. More on the design: scale not given: the % may be the effect or the level left. In outline:
(§2)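 C57BL/6 male mice were fed high-fat diet for 4 weeks beforehand to about 40 g and kept on it throughout. Groups of n = 10 were dosed po once daily for 4 weeks at 1 or 3 mg/kg, or vehicle (5% PEG400, 0.25% Tween 80, 94.25% H2O). Food was weighed and replaced with pre-weighed food 3 times weekly. Fed plasma glucose was taken at 2 weeks and insulin at 4 weeks.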

Series [6] deals with Mus musculus. Put plainly: Decrease in insulin level in 28-day diet-induced obesity C57BL/6 mouse model at 3 mg/kg, po daily for 4 weeks. The class given is functional, organism-based. Set-up: dose 3 mg/kg. In a few lines: as §2
Series [7] has as its system Mus musculus. As to the kind of experiment: Toxicity in 28-day diet-induced obesity C57BL/6 mouse model assessed as liver alkaline phosphatase level at 1 to 3 mg/kg, po daily for 4 weeks. The class given is organism-based. More on the design: dose 1-3 mg/kg, route oral. The note with it: in vivo, 672 h. In outline:
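C57BL/6 male mice kept on high fat diet 4 weeks before study (body weight about 40 g) and throughout; n = 10, dosed orally once daily for 4 weeks at 1 or 3 mg/kg, vehicle 5% PEG400, 0.25% Tween 80, 94.25% H2O; liver weight and ALT, AST, alkaline phosphatase assessed after 4 weeks.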

The nature of series [8]: Clearance in Sprague-Dawley rat at 1 mg/kg, iv. More on the design: dose 1 mg/kg, route intravenous. The note with it: in vivo. Format: ADME, organism-based.
Series [9] in a line: Half life in Sprague-Dawley rat at 1 mg/kg, iv. Format: ADME, organism-based. More on the design: dose 1 mg/kg, route intravenous. The note with it: in vivo.
Series [10] in a line: Cmax in Sprague-Dawley rat at 1 mg/kg, iv. The class given is ADME, organism-based. The note with it: in vivo. Set-up: dose 1 mg/kg, route intravenous.
The nature of series [11]: Half life in Sprague-Dawley rat at 3 mg/kg, po. Format: ADME, organism-based. Set-up: dose 3 mg/kg, route oral. The note with it: in vivo.
The nature of series [12]: Oral bioavailability in Sprague-Dawley rat at 3 mg/kg. The note with it: in vivo. The class given is ADME, organism-based. In outline: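 Rats dosed orally at 3 mg/kg; Cmax, Tmax, oral half-life and AUC determined from plasma, and oral bioavailability (%F) calculated against the 1 mg/kg IV bolus.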
A short description of series [13]: AUC (0 to infinity) in Sprague-Dawley rat plasma at 30 mg/kg, po. The class given is ADME, organism-based. Set-up: time infinity, dose 30 mg/kg, route oral. In outline: as §1
The nature of series [14]: Cmax in Sprague-Dawley rat plasma at 3 mg/kg, po. More on the design: dose 3 mg/kg, route oral. The class given is ADME, organism-based. In outline: as §1
Series [15] is described as follows: Cmax in Sprague-Dawley rat plasma at 10 mg/kg, po. More on the design: dose 10 mg/kg, route oral. Format: ADME, organism-based. In outline:
as §1

Series [16] in a line: Half life in Sprague-Dawley rat plasma at 10 mg/kg, po. The class given is ADME, organism-based. More on the design: dose 10 mg/kg, route oral. In a few lines: as §1
Series [17] can be described thus: Half life in Sprague-Dawley rat plasma at 100 mg/kg, po. Format: ADME, organism-based. Set-up: dose 100 mg/kg, route oral. In outline:
as §1

SMILES strings stand for the structures. Calls of active or inactive are those of the source. The rule behind the calls is not given here.

The term half-life denotes the time in which the quantity being followed falls by half. The term IC50 denotes the midpoint of a concentration-inhibition curve. In general, clearance refers to the rate of elimination divided by the concentration. Broadly, the Cmax is the peak of the concentration-time curve. In general, bioavailability refers to dose-corrected exposure relative to a reference, in per cent. One may read the AUC(0-inf) as total exposure, with the tail of the curve extrapolated.

Turning to `CC(C)c1ccc(-c2ccccc2C(=O)Nc2ccc3nc(C(=O)N[C@H](C(=O)N(C)Cc4ccc(F)cc4)c4ccccc4)sc3c2)cc1`, the half-life is 19.4 h in series [1]; 6.44 h in series [2]; 2 h in series [9]; 2.13 h in series [11]; 7.91 h in series [16]; 5.44 h in series [17]. Moreover, inhibition in [3] was half-maximal at 6.2 nM (IC50). Further, the Activity is given as 14% in series [4], 9% in [5] and “Non-toxic” in series [7]. Also, the outcome in [6] was Active. In [8], this molecule showed a clearance of 17.2 mL/min/kg. In addition, the Cmax in series [10] came to 5980 ng/mL; in [14], 35 ng/mL; in [15], 58 ng/mL. For the same molecule, the bioavailability in series [12] worked out at 1.29%. Further, the AUC(0-inf) in series [13] was 510 ng·h/mL.

These data come from ChEMBL document CHEMBL1153899, “Discovery of benzothiazole derivatives as efficacious and enterocyte-specific MTP inhibitors” (Bioorg Med Chem Lett, 2009).
